For assay [1], the target named is T1, Carbonic anhydrase 1 (Homo sapiens, UniProt P00915). The assay can be described thus: Inhibition of human CA1 preincubated for 6 hrs by phenol red dye based stopped flow CO2 hydration assay. The method, boiled down:
(§1)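 Ki values are the mean of three separate assays, with errors within ±5–10% of the reported values. Coumarin derivatives were incubated with the enzyme for 6 h before measurement.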

In assay [2] the target is T2, Carbonic anhydrase 9 (Homo sapiens, UniProt Q16790). The assay can be described thus: Inhibition of human CA9 preincubated for 6 hrs by phenol red dye based stopped flow CO2 hydration assay. A digest of the protocol: as §1
Assay [3] addresses T3, Carbonic anhydrase 2 (Homo sapiens, UniProt P00918). The assay can be described thus: Inhibition of human CA2 preincubated for 6 hrs by phenol red dye based stopped flow CO2 hydration assay. A digest of the protocol:
as §1

The target in assay [4] is T2, Carbonic anhydrase 9. The assay can be described thus: Inhibition of human CA9 preincubated for 15 mins by phenol red dye based stopped flow CO2 hydration assay.
Assay [5] has as its target T3, Carbonic anhydrase 2. The assay can be described thus: Inhibition of human CA2 preincubated for 15 mins by phenol red dye based stopped flow CO2 hydration assay.
Assay [6] concerns the target T1, Carbonic anhydrase 1. The assay can be described thus: Inhibition of human CA1 preincubated for 15 mins by phenol red dye based stopped flow CO2 hydration assay.
Assay [7] has as its target Carbonic anhydrase 12 (Homo sapiens, UniProt O43570). The assay can be described thus: Inhibition of human CA12 preincubated for 6 hrs by phenol red dye based stopped flow CO2 hydration assay.

T1 sequence (P00915 whole entry): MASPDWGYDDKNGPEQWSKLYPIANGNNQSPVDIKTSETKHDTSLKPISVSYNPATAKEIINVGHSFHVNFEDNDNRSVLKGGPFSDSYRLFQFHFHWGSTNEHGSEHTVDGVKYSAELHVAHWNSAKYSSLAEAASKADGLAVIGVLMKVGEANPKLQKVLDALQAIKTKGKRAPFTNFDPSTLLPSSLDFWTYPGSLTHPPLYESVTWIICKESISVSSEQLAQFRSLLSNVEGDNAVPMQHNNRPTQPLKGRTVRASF
Sequence of Carbonic anhydrase 12 (O43570 whole entry): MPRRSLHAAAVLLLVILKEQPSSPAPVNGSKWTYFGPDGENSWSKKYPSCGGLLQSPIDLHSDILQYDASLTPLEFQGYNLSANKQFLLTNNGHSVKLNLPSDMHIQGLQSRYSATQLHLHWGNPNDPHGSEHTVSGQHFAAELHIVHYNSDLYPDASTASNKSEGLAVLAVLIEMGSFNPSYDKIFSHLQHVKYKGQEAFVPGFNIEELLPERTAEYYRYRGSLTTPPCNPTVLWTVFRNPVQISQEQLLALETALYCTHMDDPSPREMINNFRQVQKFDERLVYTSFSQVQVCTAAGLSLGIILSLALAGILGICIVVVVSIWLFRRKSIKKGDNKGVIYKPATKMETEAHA

For the compound `O=C(CS(=O)(=O)c1ccccc1)c1cc2cc(Br)ccc2oc1=O`, the Ki in assay [1] is above 100000 nM; in assay [2] it was 76.6 nM; in assay [3] it was above 100000 nM.

For the compound `O=C(N/N=C(\CS(=O)(=O)c1ccccc1)c1cc2cc(Br)ccc2oc1=O)c1ccccc1`, the Ki in assay [1] is above 100000 nM; in assay [2], 8860 nM; in assay [3], above 100000 nM.

Take `C/C(=N\NC(=O)c1ccc(S(N)(=O)=O)cc1)c1cc2cc(Br)ccc2oc1=O`: the inhibition constant Ki was 19.8 nM in assay [4], 12.1 nM in assay [5] and 92.5 nM in assay [6].

For `Cc1ccc(S(=O)(=O)C/C(=N\Nc2ccccc2)c2cc3cc(Br)ccc3oc2=O)cc1`, the Ki is above 100000 nM in assay [1], 8110 nM in assay [2] and above 100000 nM in assay [3].

In the case of `NS(=O)(=O)c1ccc(N/N=C(\CS(=O)(=O)c2ccccc2)c2cc3ccccc3oc2=O)cc1`, the Ki in assay [4] came out at 89.1 nM; in assay [5], 442 nM; in assay [6] it was 824 nM.

For the compound `Cc1ccc(S(=O)(=O)C/C(=N\NC(=O)c2ccc(S(N)(=O)=O)cc2)c2cc3ccccc3oc2=O)cc1`, the inhibitory constant (Ki) in assay [4] turned out to be 42.1 nM; in assay [5] it was 365 nM; in assay [6] it was 1350 nM.

Take `Cc1ccc(S(=O)(=O)C/C(=N\Nc2ccc(S(N)(=O)=O)cc2)c2cc3ccccc3oc2=O)cc1`: the values for the Ki in assay [4], in assay [5] and in assay [6] were 76 nM, 560 nM and 2600 nM, respectively.

In the case of `NS(=O)(=O)c1ccc(C(=O)N/N=C(\CS(=O)(=O)c2ccccc2)c2cc3ccccc3oc2=O)cc1`, the values for the Ki in assay [4], in assay [5] and in assay [6] were 18.6 nM, 225 nM and 1540 nM, respectively.

For `Cc1ccc(S(=O)(=O)C/C(=N\Nc2ccccc2)c2cc3ccccc3oc2=O)cc1`, the Ki is above 100000 nM in assay [1], 3940 nM in assay [2] and above 100000 nM in assay [3].

On to `Cc1ccc(S(=O)(=O)C/C(=N\Nc2ccc(S(N)(=O)=O)cc2)c2cc3cc(Br)ccc3oc2=O)cc1`, for which the inhibitory constant (Ki) in assay [5] came to 538 nM; in assay [6] it was 3960 nM.

Regarding `Cc1ccc(S(=O)(=O)CC(=O)c2cc3cc(Br)ccc3oc2=O)cc1`, the results for the Ki in assay [1], in assay [2] and in assay [3] were above 100000 nM, 87.2 nM and above 100000 nM, respectively.

As to `O=C(N/N=C(\CS(=O)(=O)c1ccccc1)c1cc2ccccc2oc1=O)c1ccccc1`, the figures for the Ki in assay [1], in assay [2] and in assay [3] were above 100000 nM, 16000 nM and above 100000 nM, respectively.

For `O=c1oc2ccccc2cc1/C(CS(=O)(=O)c1ccccc1)=N/Nc1ccccc1`, the results for the Ki in assay [1], in assay [2] and in assay [3] were above 100000 nM, 1500 nM and above 100000 nM, respectively.

For `NS(=O)(=O)c1ccc(N/N=C(\CS(=O)(=O)c2ccccc2)c2cc3cc(Br)ccc3oc2=O)cc1`, the Ki in assay [4] came to 63.6 nM; in assay [5] it was 276 nM; in assay [6] it was 3460 nM.

As to `O=c1oc2ccc(Br)cc2cc1/C(CS(=O)(=O)c1ccccc1)=N/Nc1ccccc1`, the inhibitory constant (Ki) in assay [1] was above 100000 nM; in assay [2], 4640 nM; in assay [3] it was above 100000 nM.

For the compound `O=C(CS(=O)(=O)c1ccccc1)c1cc2ccccc2oc1=O`, the Ki is above 100000 nM in assay [1], 60.1 nM in assay [7], 41.4 nM in assay [2] and above 100000 nM in assay [3].

Regarding `C/C(=N\NC(=O)c1ccc(S(N)(=O)=O)cc1)c1cc2ccccc2oc1=O`, the Ki was 31.6 nM in assay [4], 26.3 nM in assay [5] and 77.6 nM in assay [6].

Regarding `Cc1ccc(S(=O)(=O)CC(=O)c2cc3ccccc3oc2=O)cc1`, the inhibition constant Ki in assay [1] was above 100000 nM; in assay [2], 66.3 nM; in assay [3], above 100000 nM.

In assay [4], `C/C(=N\Nc1ccc(S(N)(=O)=O)cc1)c1cc2cc(Br)ccc2oc1=O` returned an inhibition constant Ki of 24.2 nM.

On to `C/C(=N\Nc1ccc(S(N)(=O)=O)cc1)c1cc2ccccc2oc1=O`, for which the Ki in assay [4] was determined as 43.8 nM.

Source of the values: ChEMBL document CHEMBL4706613, “Novel 3-substituted coumarins as selective human carbonic anhydrase IX and XII inhibitors: Synthesis, biological and molecular dynamics analysis” (Eur J Med Chem, 2021).
